Sampled rows, rich in hits. Any-hit rate of the full collection: about 5.1%.
STAT1 act – STAT1 signaling activators, primary screen, cell-based, HTS, luciferase reporter; NIH 3T3 STAT1-luciferase reporter, IFN-gamma, luminescence; 100% = IFN-gamma alone, no compound; activation (% of control), % at 5.5 µM; hit rate 2.6% among 200,000; AID 932, 2007;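 active = activation above the screen-wide mean activation plus 3 SD, cut at about 130% in these data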;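 note: raw ratio to IFN-gamma control signal so 100% means no change and 0% no light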
STAT3 blocker – IL-6 driven STAT3 reporter inhibitors, primary screen, U3A cells, luciferase, luminescence, MLSCN library. IL-6 STAT3-luciferase reporter; host cell line lacks STAT1. AID 862, 2007. hit rate 0.89% among 190,000. inhibition, % at 5.5 µM;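 active = inhibition above the mean inhibition across all screened compounds plus 3 SD, cut at about 44% in these data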;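 note: 0% = DMSO only wells and 100% = 100 µM nifuroxazide control wells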
NF-kB neuron act – activators of NF-kB expression in neurons, primary screen, cell-based, HTS; fold change at 12.5 µM; human neuronal cells, NF-kB reporter expression; active compounds read high; AID 1239, 2008; hit rate 1.6% among 190,000; in the data active = fold change above about 3.3
STAT3 activator – IL-6 driven STAT3 reporter potentiators, primary screen, U3A cells, luciferase, luminescence, MLSCN library | hit rate 0.91% among 190,000 | IL-6 STAT3-luciferase reporter; 100% = signal with IL-6 EC80 alone | activation (% of control), % at 5.6 µM;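 active = activation above the screen-wide mean of compound activation plus 3 SD, cut at about 130% in these data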;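 note: 0% = background luminescence of wells with medium and substrate only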
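Test system: human U3A cells carrying STAT3-luciferase construct; control set: IL-6-only wells as 100% reference; timing: compound pre-incubation 1 h before IL-6, then 6 h stimulation at 37 °C; also added: IL-6 stimulus at 33 ng/mL final; evaluation: % activation versus median of IL-6-stimulated wells; detection: reporter luminescence signal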
STAT1 inh – STAT1 signaling inhibitors, primary screen, cell-based, HTS, luciferase reporter; AID 920, 2007; hit rate 0.35% among 200,000; inhibition, % at 5.5 µM; NIH 3T3 STAT1-luciferase reporter, IFN-gamma, luminescence;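 active = inhibition above a set limit, the mean inhibition across all tested compounds plus 3 SD, cut at about 34% in these data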;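 note: 0% = IFN-gamma with DMSO and 100% = IFN-gamma with 300 µM nifuroxazide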
APP 5'UTR act – activators of APP 5'UTR luciferase reporter, primary screen, SH-SY5Y cells | SH-SY5Y APP 5'UTR luciferase reporter, luminescence; zero percent = DMSO vehicle wells | activation, % at 2 µM | hit rate 1% among 190,000 | AID 1276, 2008;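 active = activation above a set limit, based on mean plus 3 SD of controls, cut at about 140% in these data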
Numbers without * were called inactive.

How did CCC(=O)Nc1cc2nn(-c3ccccc3)nc2cc1Cl do in these assays?
STAT1 act: 144*; STAT3 blocker: 27; NF-kB neuron act: 2.7; STAT3 activator: 82; STAT1 inh: -48; APP 5'UTR act: 116

Results for CC(=O)Oc1ccc(C)cc1-n1nc2ccccc2n1 ?
STAT1 act: 115; STAT3 blocker: 15; NF-kB neuron act: 3.5*; STAT3 activator: 91; STAT1 inh: -17; APP 5'UTR act: 104

What do the screens show for `CCOc1cc(C2Nc3ccccc3C(=O)N2c2ccccc2)ccc1O` (configuration not stated)?
STAT1 act: 103; STAT3 blocker: -1; NF-kB neuron act: 1.3; STAT3 activator: 104; STAT1 inh: -3; APP 5'UTR act: 30

Results for CCCCc1n[nH]c2c1/C(=N/O)CC(c1ccccc1)C2 (configuration not stated) ?
STAT1 act: 100; STAT3 blocker: 38; NF-kB neuron act: 1.2; STAT3 activator: 73; STAT1 inh: 0; APP 5'UTR act: 8

How did Cc1nn(-c2ccc(F)cc2)c(Cl)c1/C=N/NC(=O)c1cccs1 do in these assays?
STAT1 act: 142*; STAT3 blocker: 2; NF-kB neuron act: 1.2; STAT3 activator: 100; STAT1 inh: -47; APP 5'UTR act: 35

How did N#Cc1ccccc1NC(=O)CNc1ccccc1N1CCCCC1 do in these assays?
STAT1 act: 95; STAT3 blocker: -42; NF-kB neuron act: 0.82; STAT3 activator: 135*; STAT1 inh: 6; APP 5'UTR act: -2

How did Cc1ccc(OCc2ccc(C(=O)NCc3cccnc3)cc2)cc1C do in these assays?
STAT1 act: 102; STAT3 blocker: 11; NF-kB neuron act: 1.1; STAT3 activator: 94; STAT1 inh: -6; APP 5'UTR act: 15

How did O=C1CCCc2nc3c(cc21)C(O)Oc1ccccc1-3 (configuration not stated) do in these assays?
STAT1 act: 105; STAT3 blocker: 10; STAT3 activator: 95; STAT1 inh: -7; APP 5'UTR act: 10

Results for O=C(NCc1ccco1)c1cnc2sccn2c1=O ?
STAT1 act: 96; STAT3 blocker: 13; NF-kB neuron act: 0.99; STAT3 activator: 96; STAT1 inh: 5; APP 5'UTR act: -1

How did CCc1nnc(SCC(=O)Nc2ccccc2Cl)nc1CC do in these assays?
STAT1 act: 104; STAT3 blocker: 2; NF-kB neuron act: 1.1; STAT3 activator: 100; STAT1 inh: -6; APP 5'UTR act: -4

What do the screens show for `CCC1C(=O)N(C)CCc2ccccc21` (configuration not stated)?
STAT1 act: 97; STAT3 blocker: 0; NF-kB neuron act: 0.97; STAT3 activator: 101; STAT1 inh: 2; APP 5'UTR act: 4

Results for C=CC#CC1(O)CC(C)N(C)CC1C (configuration not stated) ?
STAT1 act: 104; STAT3 blocker: 6; NF-kB neuron act: 1.3; STAT3 activator: 103; STAT1 inh: -4; APP 5'UTR act: 0

How did C=CCN=Cc1c(C)[nH]n(-c2ccccc2)c1=O do in these assays?
STAT1 act: 127; STAT3 blocker: -3; NF-kB neuron act: 11*; STAT3 activator: 104; STAT1 inh: -30; APP 5'UTR act: 49

What do the screens show for `O=C(N/N=C/c1ccccc1Cl)c1cccc(F)c1`?
STAT1 act: 148*; STAT3 blocker: 0; NF-kB neuron act: 2.1; STAT3 activator: 109; STAT1 inh: -54; APP 5'UTR act: 70

What do the screens show for `Cc1ccnc(NC(=O)c2cc3ccccc3oc2=O)c1`?
STAT1 act: 144*; STAT3 blocker: 10; NF-kB neuron act: 5.9*; STAT3 activator: 93; STAT1 inh: -46; APP 5'UTR act: 152*

What do the screens show for `COc1ccccc1N/N=C/c1ccc2c(c1)OCO2`?
STAT1 act: 55; STAT3 blocker: 72*; NF-kB neuron act: 1.1; STAT3 activator: 40; STAT1 inh: 51*; APP 5'UTR act: 3

What do the screens show for `c1ccc(-c2noc(COc3ccc4c(c3)OCO4)n2)cc1`?
STAT1 act: 125; STAT3 blocker: -11; NF-kB neuron act: 4.1*; STAT3 activator: 109; STAT1 inh: -27; APP 5'UTR act: 100

What do the screens show for `CCCC(=O)Nc1nc2ccc(C(=O)OCC)cc2s1`?
STAT1 act: 127; STAT3 blocker: 0; NF-kB neuron act: 2.3; STAT3 activator: 107; STAT1 inh: -30; APP 5'UTR act: 61

What do the screens show for `CC(=O)C1=C(NC(=O)c2ccc(F)cc2)CC2C1C2(C)C` (configuration not stated)?
STAT1 act: 94; STAT3 blocker: 15; NF-kB neuron act: 1.2; STAT3 activator: 91; STAT1 inh: 6; APP 5'UTR act: 10

Results for CN(C)S(=O)(=O)Oc1ccc(C(=O)Nc2ccc([N+](=O)[O-])cc2)cc1 ?
STAT1 act: 93; STAT3 blocker: 35; NF-kB neuron act: 1.1; STAT3 activator: 73; STAT1 inh: 7; APP 5'UTR act: 44

Results for CC(=O)Nc1ccccc1NC(=O)C/C(C)=N/NC(=O)c1ccccn1 ?
STAT1 act: 131*; STAT3 blocker: 2; NF-kB neuron act: 1.4; STAT3 activator: 101; STAT1 inh: -36; APP 5'UTR act: 104

Results for CN1CCN(NC(=O)CSc2ccc(Cl)cc2Cl)CC1 ?
STAT1 act: 107; STAT3 blocker: 2; NF-kB neuron act: 1.1; STAT3 activator: 103; STAT1 inh: -6; APP 5'UTR act: -11

Results for CN(Cc1ccccc1)c1ncnc2c1cnn2-c1ccccc1 ?
STAT1 act: 150*; STAT3 blocker: 19; NF-kB neuron act: 4.7*; STAT3 activator: 87; STAT1 inh: -54; APP 5'UTR act: 124

How did COc1ccc(/C=C/C(=O)Nc2cccc(C(C)=O)c2)cc1 do in these assays?
STAT1 act: 130*; STAT3 blocker: 5; NF-kB neuron act: 2; STAT3 activator: 94; STAT1 inh: -34; APP 5'UTR act: 50

How did O=C(/C=C\Nc1ccc2c(c1)OCO2)c1ccccn1 do in these assays?
STAT1 act: 21; STAT3 blocker: 103*; NF-kB neuron act: 1.3; STAT3 activator: 11; STAT1 inh: 87*; APP 5'UTR act: 120

What do the screens show for `Cc1cccc(NC(=O)c2ccc(OC3CSC3)cc2)c1`?
STAT1 act: 125; STAT3 blocker: 18; NF-kB neuron act: 3.8*; STAT3 activator: 87; STAT1 inh: -29; APP 5'UTR act: 158*

What do the screens show for `O=C1c2ccccc2C(=O)C1c1ccncc1`?
STAT1 act: 127; STAT3 blocker: 36; NF-kB neuron act: 3.8*; STAT3 activator: 70; STAT1 inh: -29; APP 5'UTR act: 95
